Source: PubChem BioAssay
EBNA-1 inhibitor = blocks EBNA-1 binding to DNA; 300,000 tested, 0.34% active; inhibition, % at 14.8 µM; EBNA-1 DNA binding, fluorescence polarization; in the data active means inhibition above about 28%
DNA FID counter = displaces DNA intercalator in HCV helicase counter-screen; DNA fluorescent intercalator displacement, fluorescence; inhibition, % at 7.9 µM; 290,000 tested, 0.17% active; AID 1845; in the data active means inhibition above about 37%;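 further: 0% = vehicle and 100% = reference compound; higher means more ethidium bromide displaced from hairpin DNA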
GPR7 antagonist = antagonists of human GPR7 (neuropeptides B/W receptor 1). 290,000 tested, 1.1% active. P48145. GPR7-expressing cells, fluorescence antagonist assay. inhibition, % at 4.4 µM; in the data active means inhibition above about 16%, passing the limit was not always enough;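 further: cells stimulated with the agonist NPW; 0% = agonist with vehicle and 100% = vehicle without agonist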
ZTA DNA inh = blocks Epstein-Barr virus ZTA, an EBNA-1 counter-screen | ZTA-DNA binding, fluorescence polarization | 320,000 tested, 0.15% active | inhibition, % at 11 µM; in the data active means inhibition above about 33%
Target sequence (P03206 whole entry, looked up): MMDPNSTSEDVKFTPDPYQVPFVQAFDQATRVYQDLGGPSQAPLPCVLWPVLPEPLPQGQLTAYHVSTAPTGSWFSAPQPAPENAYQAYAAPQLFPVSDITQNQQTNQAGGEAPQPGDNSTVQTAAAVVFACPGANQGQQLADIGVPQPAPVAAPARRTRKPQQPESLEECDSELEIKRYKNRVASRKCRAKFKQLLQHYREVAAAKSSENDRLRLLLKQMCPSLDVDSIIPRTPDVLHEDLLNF
HCV NS3 hel inh = inhibitors of Hepatitis C virus NS3 helicase; NS3 helicase DNA unwinding, Cy5 molecular beacon fluorescence; inhibition, % at 10.9 µM; 290,000 tested, 0.56% active; AID 1800;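 active means inhibition above the mean of all tested compounds plus 3 SD, set per campaign, cut at about 35% in these data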;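 further: 0% = DMSO wells and 100% = thioflavine S control wells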
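Material: hepatitis C virus NS3 helicase domain fragment enzyme; measured by: Cy5 fluorescence, 0 and 60 min reads; control set: DMSO and thioflavine S; incubation: 60 min unwinding reaction at 25 °C after ATP addition; read-out basis: % inhibition from 60/0 min fluorescence ratio, DMSO 0%, thioflavine S 100%; repeats: singlicate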
GPR7 antag conf = confirmation of human GPR7 antagonists. shares compounds with GPR7 antagonist. GPR7-expressing cells, calcium fluorescence antagonist mode. inhibition, % at 4.4 µM. 2,400 tested, 52% active; in the data active means inhibition above about 24%;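 further: stimulated with the GPR7 agonist NPW; 0% = agonist plus vehicle and 100% = vehicle alone without agonist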
MCHR1 antagonist = counter-screen for GPR7 antagonists: antagonists of human MCHR1; shares compounds with GPR7 antagonist; MCHR1-expressing cells, fluorescence antagonist assay; inhibition, % at 4.4 µM; 2,400 tested, 62% active; in the data active means inhibition above about 22%;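 further: 0% = vehicle with agonist and 100% = vehicle without agonist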
An asterisk follows results filed as active; nt = no result given. Hits are enriched below; roughly 2% of the tested compounds scored in any of these assays.

SMILES	EBNA-1 inhibitor	DNA FID counter	GPR7 antagonist	ZTA DNA inh	HCV NS3 hel inh	GPR7 antag conf	MCHR1 antagonist
O=C(c1nn(Cc2ccccc2)c(=O)c2ccccc12)N1CCN(c2ccccn2)CC1	6	-23	30*	10	-5	32*	27*
Cn1cnnc1SCC(=O)Nc1sc2c(c1C#N)CCCCC2	-3	-2	12	1	-1	nt	nt
COc1ccc(N=C/C=C2\C=C(c3ccccc3)OC(C)(C)O2)cc1	-2	2	29*	0	-16	-10	5
CC(=O)c1ccc(S(=O)(=O)N(C)CC(=O)NCC2CCCCC2)cc1	10	-22	-6	-17	0	nt	nt
Cc1cc(N2CCCCC2)nc(N)n1	-7	-2	43*	-6	-10	53*	75*
Cc1cc(NC(=O)CSc2nnc(COc3ccccc3)n2Cc2ccco2)no1	3	-1	9	-20	3	nt	nt
CC1CN(C(=O)CSc2nc(N)cc(N)n2)CC(C)O1 (stereo unspecified)	nt	nt	nt	-4	nt	nt	nt
NS(=O)(=O)c1ccc(CCNC(=O)COC(=O)CC(c2ccccc2)c2ccccc2)cc1	6	-30	52*	-1	-6	2	69*
O=C(c1ccc2c(c1)OCO2)N(CC1CCCO1)C1(C(=O)NC2CCCCC2)CCCCC1 (stereo unspecified)	21	-33	34*	9	-5	29*	30*
COc1cccc(Nc2ncnc3sc(C)cc23)c1	-8	6	30*	14	4	-17	11
O=[N+]([O-])c1ccc(C2=NN(CCO)C(=Nc3ccc(OC(F)(F)F)cc3)SC2)cc1	7	-2	28*	4	-17	54*	37*
COc1ccccc1NC(=S)N(CCCN1CCOCC1)Cc1ccccn1	-4	-3	-3	-6	2	nt	nt
O=C(Nc1csc([N+](=O)[O-])c1)Nc1c(Cl)cccc1Cl	-3	3	11	-7	-1	nt	nt
Cc1ccc(-c2noc(=O)n2CC(=O)Nc2ccc(S(=O)(=O)NC3CC3)cc2)cc1	1	-6	23*	8	-4	47*	30*
CCNS(=O)(=O)c1ccc(CCC(=O)NCc2ccccn2)cc1	2	-5	6	-8	3	nt	nt
COc1ccc(NCc2nnc(SCCN3CCCCC3)n2-c2ccc(C)cc2)cc1	-7	9	-4	3	-11	nt	nt
CC(C)C[C@H]1CN=C(Nc2ccccc2)N1CCCC1CCCC1	-3	9	46*	18	-65	49*	36*
Cc1ccc(CC(=O)OC(C)C(=O)NC2CCCCC2C)cc1C (stereo unspecified)	nt	nt	nt	-8	nt	nt	nt
CN(C)CCCNc1cc(C(C)(C)C)nc2c(-c3ccccc3)cnn12	-1	48*	67*	18	-39	66*	67*
CNCC(O)Cn1c(C(F)(F)F)nc2ccccc21 (stereo unspecified)	1	1	31*	-15	3	-6	19
Cc1ccc2nc(C)c(CN3CCN(c4ccc([N+](=O)[O-])cc4Cl)CC3)n2c1	8	4	23*	-3	-28	52*	52*
CC(C)C(=O)Nc1cccc(C(=O)Nc2ccc(S(=O)(=O)Nc3nccs3)cc2)c1	-2	-17	0	-10	6	nt	nt
CCOc1cc(CNC2CCCC2)cc(Cl)c1OCc1ccc(F)cc1	5	28	25*	13	-14	49*	54*
CCCSc1nnc(CSc2nc3ccccc3s2)n1-c1ccccc1	-1	-17	32*	-16	-3	10	50*
N=c1n(CCN2CCCCC2)c2ccccc2n1CC(O)COc1ccccc1 (stereo unspecified)	-2	36	40*	-2	-5	40*	23*
CCN(C(=O)COC(=O)c1ccc(O)cc1O)c1c(N)n(Cc2ccccc2)c(=O)[nH]c1=O	nt	nt	nt	-11	nt	nt	nt
COc1ccc(CNC(=O)CN(Cc2ccccc2)C(=O)CCC(=O)Nc2nccs2)cc1	-7	-33	-2	3	-7	nt	nt
